Measured values as given in ChEMBL document CHEMBL5335771, “Thioxanthenone-based derivatives as multitarget therapeutic leads for Alzheimer's disease” (Eur J Med Chem, 2023).
One block for each compound: values may come before it.

Legend:
Acetylcholinesterase [1] = target: Acetylcholinesterase (Electrophorus electricus, UniProt O42275); experiment: Inhibition of electric eel AChE using acetylthiocholine iodide as substrate preincubated for 20 mins followed by substrate addition by DTNB reagent based Ellman's method
Acetylcholinesterase [2] = target: Acetylcholinesterase (Homo sapiens, UniProt P22303); experiment: Inhibition of human recombinant AChE using acetylthiocholine iodide as substrate preincubated for 20 mins followed by substrate addition by DTNB reagent based Ellman's method
Cholinesterase [3] = target: Cholinesterase (Equus caballus, UniProt P81908); experiment: Inhibition of equine serum BChE using butyrylthiocholine iodide as substrate preincubated for 20 mins followed by substrate addition by DTNB reagent based Ellman's method; type: cell-free
[4] = target: T1, Microtubule-associated protein tau (Homo sapiens, UniProt P10636); experiment: Inhibition of tau (unknown origin) aggregation expressed in Escherichia coli BL21 (DE3)
Summary of the method: (§1)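 E. coli BL21(DE3) carrying pTARA (T7 RNA polymerase under PBAD) and pRKT42 (four-repeat tau) grown at 37 °C in M9 with 0.5% glucose, antibiotics and 250 μM ThS to OD600 0.6. […] ThS fluorescence ex 430/em 485 nm, normalized to tau-expressing cells (100%) and non-expressing cells (0%); OD600 checked for growth.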
Target sequence in this assay (P10636 whole entry): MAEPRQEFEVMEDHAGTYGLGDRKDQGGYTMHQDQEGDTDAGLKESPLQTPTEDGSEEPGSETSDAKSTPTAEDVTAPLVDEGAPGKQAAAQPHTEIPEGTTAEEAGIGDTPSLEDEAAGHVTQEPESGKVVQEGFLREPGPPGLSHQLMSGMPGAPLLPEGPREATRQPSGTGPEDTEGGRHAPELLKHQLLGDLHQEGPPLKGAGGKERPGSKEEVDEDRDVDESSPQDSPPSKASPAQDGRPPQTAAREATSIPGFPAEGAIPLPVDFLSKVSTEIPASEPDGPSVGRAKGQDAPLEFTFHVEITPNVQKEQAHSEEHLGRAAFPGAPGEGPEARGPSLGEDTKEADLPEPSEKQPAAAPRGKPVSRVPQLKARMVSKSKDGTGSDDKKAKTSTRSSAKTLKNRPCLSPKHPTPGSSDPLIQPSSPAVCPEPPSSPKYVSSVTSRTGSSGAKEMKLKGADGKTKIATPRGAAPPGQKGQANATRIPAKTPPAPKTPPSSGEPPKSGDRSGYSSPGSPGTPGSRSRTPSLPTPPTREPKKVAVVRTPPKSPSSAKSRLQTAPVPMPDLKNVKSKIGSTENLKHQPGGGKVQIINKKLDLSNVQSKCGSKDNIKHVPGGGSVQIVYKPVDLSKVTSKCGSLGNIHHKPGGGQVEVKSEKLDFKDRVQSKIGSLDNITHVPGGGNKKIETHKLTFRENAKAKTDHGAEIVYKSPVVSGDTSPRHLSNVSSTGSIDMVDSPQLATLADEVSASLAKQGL

[5] = target: Amyloid-beta precursor protein (Homo sapiens, UniProt P05067); experiment: Inhibition of amyloid beta 40 peptide (unknown origin) aggregation incubated for 2 hr by ThT fluorescence based spectrofluorimetric analysis
Summary of the method: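 Aβ40 peptide aggregation enhanced with 2% HFIP; thioflavin T fluorescence read-out; run in triplicate.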

Cholinesterase [6] = target: Cholinesterase (Homo sapiens, UniProt P06276); experiment: Inhibition of human recombinant BChE using acetylthiocholine iodide as substrate preincubated for 20 mins followed by substrate addition by DTNB reagent based Ellman's method
Summary of the method: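 Human BChE was assayed by the Ellman spectrophotometric method. IC50 values are means of three independent experiments, each run in triplicate.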

[7] = target: T1, Microtubule-associated protein tau; experiment: Inhibition of PHF6 peptide (unknown origin) aggregation at 10 uM measured after 3 hrs by thioflavin T fluorescence based fluorimetric analysis relative to control
Target sequence in this assay (P10636 whole entry, looked up): as the sequence (P10636 whole entry) above

[8] = target: T1, Microtubule-associated protein tau; experiment: Inhibition of tau (unknown origin) aggregation expressed in Escherichia coli BL21 (DE3) at 10 uM relative to control; summary of the method: as §1
Target sequence in this assay (P10636 whole entry): as above

[9] = Cytotoxicity against mouse brain Primary embryonic cortical cell assessed as cell death at 2.5 uM incubated for 3 hrs by propidium iodide dye based spectrofluorometric analysis relative to control; type: toxicity
Summary of the method: (§2)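 Primary cortical cultures from E16.5 mouse embryo brains, trypsinized, plated on poly-D-lysine, grown in Neurobasal with glutamine, glucose, 5% horse serum and B27; compounds added at 4 DIV. Propidium iodide 30 μM; baseline F1 read 1 h after PI; ex 530/em 645 nm. Fmax after digitonin permeabilization. % death = 100×(Fn−F1)/(Fmax−F1); mean of three independent experiments.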

[10] = Cytotoxicity against mouse brain Primary embryonic cortical cell assessed as cell death at 5 uM incubated for 3 hrs by propidium iodide dye based spectrofluorometric analysis relative to control; type: toxicity; summary of the method: as §2
[11] = Cytotoxicity against mouse brain Primary embryonic cortical cell assessed as cell death at 10 uM incubated for 4 hrs by propidium iodide dye based spectrofluorometric analysis relative to control; type: toxicity; summary of the method: as §2
[12] = Cytotoxicity against mouse brain Primary embryonic cortical cell assessed as cell death at 2.5 uM incubated for 1 hr by propidium iodide dye based spectrofluorometric analysis relative to control; type: toxicity; summary of the method: as §2
[13] = Cytotoxicity against mouse brain Primary embryonic cortical cell assessed as cell death at 5 uM incubated for 24 hrs by propidium iodide dye based spectrofluorometric analysis relative to control; type: toxicity; summary of the method: as §2
[14] = Cytotoxicity against mouse brain Primary embryonic cortical cell assessed as cell death at 10 uM incubated for 5 hrs by propidium iodide dye based spectrofluorometric analysis relative to control; type: toxicity; summary of the method: as §2
[15] = Cytotoxicity against mouse brain Primary embryonic cortical cell assessed as cell death at 30 uM incubated for 48 hrs by propidium iodide dye based spectrofluorometric analysis relative to control; type: toxicity; summary of the method: as §2
[16] = Cytotoxicity against mouse brain Primary embryonic cortical cell assessed as cell death at 10 uM incubated for 48 hrs by propidium iodide dye based spectrofluorometric analysis relative to control; type: toxicity; summary of the method: as §2
[17] = Cytotoxicity against mouse brain Primary embryonic cortical cell assessed as cell death at 10 uM incubated for 1 hr by propidium iodide dye based spectrofluorometric analysis relative to control; type: toxicity; summary of the method: as §2
[18] = Cytotoxicity against mouse brain Primary embryonic cortical cell assessed as cell death at 10 uM incubated for 6 hrs by propidium iodide dye based spectrofluorometric analysis relative to control; type: toxicity; summary of the method: as §2
[19] = Cytotoxicity against mouse brain Primary embryonic cortical cell assessed as cell death at 5 uM incubated for 2 hrs by propidium iodide dye based spectrofluorometric analysis relative to control; type: toxicity; summary of the method: as §2
[20] = Cytotoxicity against mouse brain Primary embryonic cortical cell assessed as cell death at 30 uM incubated for 2 hrs by propidium iodide dye based spectrofluorometric analysis relative to control; type: toxicity; summary of the method: as §2
[21] = Cytotoxicity against mouse brain Primary embryonic cortical cell assessed as cell death at 30 uM incubated for 72 hrs by propidium iodide dye based spectrofluorometric analysis relative to control; type: toxicity; summary of the method: as §2
[22] = Cytotoxicity against mouse brain Primary embryonic cortical cell assessed as cell death at 10 uM incubated for 2 hrs by propidium iodide dye based spectrofluorometric analysis relative to control; type: toxicity; summary of the method: as §2
[23] = Cytotoxicity against mouse brain Primary embryonic cortical cell assessed as cell death at 2.5 uM incubated for 48 hrs by propidium iodide dye based spectrofluorometric analysis relative to control; type: toxicity; summary of the method: as §2
[24] = Cytotoxicity against mouse brain Primary embryonic cortical cell assessed as cell death at 30 uM incubated for 6 hrs by propidium iodide dye based spectrofluorometric analysis relative to control; type: toxicity; summary of the method: as §2
[25] = Cytotoxicity against mouse brain Primary embryonic cortical cell assessed as cell death at 2.5 uM incubated for 6 hrs by propidium iodide dye based spectrofluorometric analysis relative to control; type: toxicity; summary of the method: as §2
[26] = Cytotoxicity against mouse brain Primary embryonic cortical cell assessed as cell death at 2.5 uM incubated for 4 hrs by propidium iodide dye based spectrofluorometric analysis relative to control; type: toxicity; summary of the method: as §2
[27] = Cytotoxicity against mouse brain Primary embryonic cortical cell assessed as cell death at 2.5 uM incubated for 2 hrs by propidium iodide dye based spectrofluorometric analysis relative to control; type: toxicity; summary of the method: as §2
[28] = Cytotoxicity against mouse brain Primary embryonic cortical cell assessed as cell death at 10 uM incubated for 3 hrs by propidium iodide dye based spectrofluorometric analysis relative to control; type: toxicity; summary of the method: as §2
[29] = Cytotoxicity against mouse brain Primary embryonic cortical cell assessed as cell death at 30 uM incubated for 4 hrs by propidium iodide dye based spectrofluorometric analysis relative to control; type: toxicity; summary of the method: as §2
[30] = Cytotoxicity against mouse brain Primary embryonic cortical cell assessed as cell death at 5 uM incubated for 5 hrs by propidium iodide dye based spectrofluorometric analysis relative to control; type: toxicity; summary of the method: as §2
[31] = Cytotoxicity against mouse brain Primary embryonic cortical cell assessed as cell death at 30 uM incubated for 3 hrs by propidium iodide dye based spectrofluorometric analysis relative to control; type: toxicity; summary of the method: as §2
[32] = Cytotoxicity against mouse brain Primary embryonic cortical cell assessed as cell death at 30 uM incubated for 5 hrs by propidium iodide dye based spectrofluorometric analysis relative to control; type: toxicity; summary of the method: as §2
[33] = Cytotoxicity against mouse brain Primary embryonic cortical cell assessed as cell death at 2.5 uM incubated for 72 hrs by propidium iodide dye based spectrofluorometric analysis relative to control; type: toxicity; summary of the method: as §2
[34] = Cytotoxicity against mouse brain Primary embryonic cortical cell assessed as cell death at 5 uM incubated for 1 hr by propidium iodide dye based spectrofluorometric analysis relative to control; type: toxicity; summary of the method: as §2
[35] = Cytotoxicity against mouse brain Primary embryonic cortical cell assessed as cell death at 30 uM incubated for 24 hrs by propidium iodide dye based spectrofluorometric analysis relative to control; type: toxicity; summary of the method: as §2
[36] = Cytotoxicity against mouse brain Primary embryonic cortical cell assessed as cell death at 5 uM incubated for 72 hrs by propidium iodide dye based spectrofluorometric analysis relative to control; type: toxicity; summary of the method: as §2
[37] = Cytotoxicity against mouse brain Primary embryonic cortical cell assessed as cell death at 2.5 uM incubated for 24 hrs by propidium iodide dye based spectrofluorometric analysis relative to control; type: toxicity; summary of the method: as §2
[38] = Cytotoxicity against mouse brain Primary embryonic cortical cell assessed as cell death at 10 uM incubated for 72 hrs by propidium iodide dye based spectrofluorometric analysis relative to control; type: toxicity; summary of the method: as §2
[39] = Cytotoxicity against mouse brain Primary embryonic cortical cell assessed as cell death at 10 uM incubated for 24 hrs by propidium iodide dye based spectrofluorometric analysis relative to control; type: toxicity; summary of the method: as §2
[40] = Cytotoxicity against mouse brain Primary embryonic cortical cell assessed as cell death at 5 uM incubated for 6 hrs by propidium iodide dye based spectrofluorometric analysis relative to control; type: toxicity; summary of the method: as §2
[41] = Cytotoxicity against mouse brain Primary embryonic cortical cell assessed as cell death at 5 uM incubated for 4 hrs by propidium iodide dye based spectrofluorometric analysis relative to control; type: toxicity; summary of the method: as §2
[42] = Cytotoxicity against mouse brain Primary embryonic cortical cell assessed as cell death at 2.5 uM incubated for 5 hrs by propidium iodide dye based spectrofluorometric analysis relative to control; type: toxicity; summary of the method: as §2
[43] = Cytotoxicity against mouse brain Primary embryonic cortical cell assessed as cell death at 5 uM incubated for 48 hrs by propidium iodide dye based spectrofluorometric analysis relative to control; type: toxicity; summary of the method: as §2
[44] = Cytotoxicity against mouse brain Primary embryonic cortical cell assessed as cell death at 30 uM incubated for 1 hr by propidium iodide dye based spectrofluorometric analysis relative to control; type: toxicity; summary of the method: as §2

Sequence of Amyloid-beta precursor protein (P05067 whole entry): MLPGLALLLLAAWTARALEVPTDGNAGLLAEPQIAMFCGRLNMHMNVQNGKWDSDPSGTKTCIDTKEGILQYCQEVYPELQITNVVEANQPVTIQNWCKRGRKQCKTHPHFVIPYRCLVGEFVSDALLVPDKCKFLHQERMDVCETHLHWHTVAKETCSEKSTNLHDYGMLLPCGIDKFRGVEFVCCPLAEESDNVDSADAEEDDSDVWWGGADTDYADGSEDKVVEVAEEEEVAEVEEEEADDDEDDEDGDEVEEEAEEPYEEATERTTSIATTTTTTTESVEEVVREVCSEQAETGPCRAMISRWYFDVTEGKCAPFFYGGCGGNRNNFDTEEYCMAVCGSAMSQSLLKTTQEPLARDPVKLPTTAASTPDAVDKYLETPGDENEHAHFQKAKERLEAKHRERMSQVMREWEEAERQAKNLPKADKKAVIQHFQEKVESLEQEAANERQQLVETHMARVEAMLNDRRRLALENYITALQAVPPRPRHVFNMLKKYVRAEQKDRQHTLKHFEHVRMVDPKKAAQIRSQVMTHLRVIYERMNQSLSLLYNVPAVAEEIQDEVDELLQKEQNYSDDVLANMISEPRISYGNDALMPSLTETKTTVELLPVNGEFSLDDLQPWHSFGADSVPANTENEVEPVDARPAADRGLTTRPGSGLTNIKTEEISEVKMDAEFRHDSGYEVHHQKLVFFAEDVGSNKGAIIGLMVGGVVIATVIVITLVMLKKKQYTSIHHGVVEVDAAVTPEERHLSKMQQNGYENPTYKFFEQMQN
Sequence of Acetylcholinesterase (Electrophorus electricus, UniProt O42275) (O42275 whole entry): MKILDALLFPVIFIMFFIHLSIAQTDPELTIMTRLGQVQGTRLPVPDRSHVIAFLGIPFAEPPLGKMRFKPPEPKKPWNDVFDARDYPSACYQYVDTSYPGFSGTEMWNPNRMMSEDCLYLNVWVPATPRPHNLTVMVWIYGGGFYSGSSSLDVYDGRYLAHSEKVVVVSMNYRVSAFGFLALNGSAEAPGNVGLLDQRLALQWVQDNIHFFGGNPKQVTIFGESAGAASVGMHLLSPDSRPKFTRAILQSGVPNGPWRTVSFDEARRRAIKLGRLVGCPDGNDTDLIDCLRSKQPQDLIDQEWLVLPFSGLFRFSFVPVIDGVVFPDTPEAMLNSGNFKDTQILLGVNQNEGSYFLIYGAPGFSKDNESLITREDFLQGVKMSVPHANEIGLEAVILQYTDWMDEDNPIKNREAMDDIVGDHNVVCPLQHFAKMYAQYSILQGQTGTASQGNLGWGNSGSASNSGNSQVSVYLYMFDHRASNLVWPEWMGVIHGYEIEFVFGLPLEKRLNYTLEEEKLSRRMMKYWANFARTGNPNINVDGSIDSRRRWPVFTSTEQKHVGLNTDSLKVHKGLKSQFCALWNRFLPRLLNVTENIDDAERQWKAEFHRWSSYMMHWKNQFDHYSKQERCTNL
Sequence of Acetylcholinesterase (Homo sapiens, UniProt P22303) (P22303 whole entry): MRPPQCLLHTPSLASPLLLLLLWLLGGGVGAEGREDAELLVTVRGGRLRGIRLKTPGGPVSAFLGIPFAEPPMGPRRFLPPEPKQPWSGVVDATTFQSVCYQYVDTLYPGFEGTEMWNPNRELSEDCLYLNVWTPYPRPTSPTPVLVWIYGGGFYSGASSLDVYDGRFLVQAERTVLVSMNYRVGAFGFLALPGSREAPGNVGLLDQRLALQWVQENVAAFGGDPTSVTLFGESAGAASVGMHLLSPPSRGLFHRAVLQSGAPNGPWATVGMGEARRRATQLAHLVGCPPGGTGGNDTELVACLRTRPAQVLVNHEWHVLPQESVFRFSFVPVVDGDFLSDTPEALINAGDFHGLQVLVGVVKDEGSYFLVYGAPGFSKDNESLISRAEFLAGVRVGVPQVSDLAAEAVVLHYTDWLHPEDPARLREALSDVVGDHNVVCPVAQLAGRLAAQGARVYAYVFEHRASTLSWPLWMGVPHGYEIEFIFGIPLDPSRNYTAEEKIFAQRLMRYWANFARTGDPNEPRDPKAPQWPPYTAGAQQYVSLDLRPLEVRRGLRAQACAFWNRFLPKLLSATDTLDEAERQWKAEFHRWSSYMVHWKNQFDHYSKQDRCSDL
Sequence of Cholinesterase (Homo sapiens, UniProt P06276) (P06276 whole entry): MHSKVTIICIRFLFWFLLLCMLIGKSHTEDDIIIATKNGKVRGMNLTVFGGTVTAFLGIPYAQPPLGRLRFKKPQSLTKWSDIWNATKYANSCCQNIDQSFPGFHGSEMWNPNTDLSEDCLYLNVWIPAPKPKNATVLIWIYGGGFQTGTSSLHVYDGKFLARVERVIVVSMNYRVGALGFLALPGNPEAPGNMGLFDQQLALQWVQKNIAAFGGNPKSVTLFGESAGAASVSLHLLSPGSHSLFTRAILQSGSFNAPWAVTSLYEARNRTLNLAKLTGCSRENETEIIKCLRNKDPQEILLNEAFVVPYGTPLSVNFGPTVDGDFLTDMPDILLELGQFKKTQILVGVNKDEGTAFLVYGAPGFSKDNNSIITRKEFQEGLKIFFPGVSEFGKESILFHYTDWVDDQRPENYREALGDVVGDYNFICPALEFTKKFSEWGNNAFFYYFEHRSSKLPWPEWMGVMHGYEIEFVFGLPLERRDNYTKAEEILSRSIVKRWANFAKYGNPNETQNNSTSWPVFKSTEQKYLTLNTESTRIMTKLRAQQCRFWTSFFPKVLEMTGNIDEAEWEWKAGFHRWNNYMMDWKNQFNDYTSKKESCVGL
Sequence of Cholinesterase (Equus caballus, UniProt P81908) (P81908 whole entry): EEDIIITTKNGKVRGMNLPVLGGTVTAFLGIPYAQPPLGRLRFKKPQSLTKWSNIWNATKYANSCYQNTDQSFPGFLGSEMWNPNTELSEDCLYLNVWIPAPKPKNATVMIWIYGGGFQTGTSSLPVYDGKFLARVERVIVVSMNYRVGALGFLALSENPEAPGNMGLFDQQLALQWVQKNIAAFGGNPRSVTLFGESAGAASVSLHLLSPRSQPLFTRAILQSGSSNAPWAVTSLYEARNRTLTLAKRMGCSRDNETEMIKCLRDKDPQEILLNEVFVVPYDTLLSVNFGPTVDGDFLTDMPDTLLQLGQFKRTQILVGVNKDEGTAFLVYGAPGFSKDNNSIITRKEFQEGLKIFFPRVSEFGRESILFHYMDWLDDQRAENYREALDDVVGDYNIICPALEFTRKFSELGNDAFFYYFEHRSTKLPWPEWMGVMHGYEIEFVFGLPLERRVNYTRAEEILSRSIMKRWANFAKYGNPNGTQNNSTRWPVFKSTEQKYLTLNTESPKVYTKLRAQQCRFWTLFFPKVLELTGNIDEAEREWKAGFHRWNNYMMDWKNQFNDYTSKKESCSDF

Structure (SMILES): COc1ccc2sc3c([N+](=O)[O-])ccc(NCC[C@@H]4CCCN5CCCC[C@H]45)c3c(=O)c2c1
IC50 (Acetylcholinesterase [1]): 2.3 µM
IC50 (Acetylcholinesterase [2]): 4.75 µM
IC50 (Cholinesterase [3]): 0.15 µM
IC50 [4]: 6.9 µM
IC50 [5]: 9.1 µM
IC50 (Cholinesterase [6]): 1.82 µM

Structure (SMILES): CCN(CC)CCCNc1ccc(N)c2sc3ccc(OC)cc3c(=O)c12
inhibition [8]: 24%
inhibition [7]: > 80%
IC50 [5]: 21 µM

Structure (SMILES): CCN(CC)CCCNc1ccc([N+](=O)[O-])c2sc3ccc(OC)cc3c(=O)c12
IC50 [4]: 4.8 µM
IC50 [5]: 17 µM

Structure (SMILES): COc1ccc2sc3c([N+](=O)[O-])ccc(NCCC[C@@H]4CCCN5CCCC[C@H]45)c3c(=O)c2c1
IC50 (Acetylcholinesterase [1]): 0.12 µM
IC50 (Acetylcholinesterase [2]): 1.75 µM
IC50 (Cholinesterase [3]): 2 µM
IC50 [4]: 3 µM
IC50 [5]: 7.9 µM
IC50 (Cholinesterase [6]): 7.31 µM

Structure (SMILES): Cc1ccc(NCC[C@@H]2CCCN3CCCC[C@H]23)c2c(=O)c3cc(O)ccc3sc12
IC50 (Acetylcholinesterase [1]): 3.2 µM
IC50 (Acetylcholinesterase [2]): 4.26 µM
IC50 (Cholinesterase [3]): 0.16 µM
IC50 [4]: 8.9 µM
IC50 [5]: 2.4 µM
IC50 (Cholinesterase [6]): 0.9 µM

Now from value to compound, other results behind:

IC50 [4]: 7.3 µM
inhibition [7]: > 80%
IC50 [5]: 2.9 µM
Structure (SMILES): Cc1ccc(NCCC[C@@H]2CCCN3CCCC[C@H]23)c2c(=O)c3cc(O)ccc3sc12

inhibition [8]: 26%
IC50 [5]: 1.3 µM
Structure (SMILES): Nc1ccc(NCCC[C@@H]2CCCN3CCCC[C@H]23)c2c(=O)c3ccccc3sc12

IC50 [4]: 5.9 µM
IC50 [5]: 2.5 µM
Structure (SMILES): COc1ccc2sc3c(C)ccc(NCCC[C@@H]4CCCN5CCCC[C@H]45)c3c(=O)c2c1
Activity [9]: 1.8%
Activity [10]: 1.8%
Activity [11]: 5.3%
Activity [12]: -0.1%
Activity [13]: 17.8%
Activity [14]: 6.1%
Activity [15]: 52.4%
Activity [16]: 27.4%
Activity [17]: 4.2%
Activity [18]: 4%
Activity [19]: 3.4%
Activity [20]: 5.7%
Activity [21]: 54.3%
Activity [22]: 5.8%
Activity [23]: 18.4%
Activity [24]: 10.7%
Activity [25]: 2%
Activity [26]: 2.2%
Activity [27]: 1.6%
Activity [28]: 4.9%
Activity [29]: 9.5%
Activity [30]: 4.4%
Activity [31]: 7.1%
Activity [32]: 9.3%
Activity [33]: 33.6%
Activity [34]: 1%
Activity [35]: 48.6%
Activity [36]: 37.6%
Activity [37]: 8.9%
Activity [38]: 42.1%
Activity [39]: 19.6%
Activity [40]: 5.7%
Activity [41]: 3.3%
Activity [42]: 1.9%
Activity [43]: 27.8%
Activity [44]: 3.8%

IC50 [4]: 15 µM
IC50 [5]: 20 µM
Structure (SMILES): O=c1c2ccccc2sc2c([N+](=O)[O-])ccc(NC[C@@H]3CCCN4CCCC[C@H]34)c12

IC50 [4]: 5.5 µM
IC50 [5]: 4.3 µM
Structure (SMILES): COc1ccc2sc3c(C)ccc(NC[C@@H]4CCCN5CCCC[C@H]45)c3c(=O)c2c1
